Measured values from ChEMBL document CHEMBL4028913, “Discovery of Novel Potent VEGFR-2 Inhibitors Exerting Significant Antiproliferative Activity against Cancer Cell Lines” (J Med Chem, 2018).
Activity calls are given as the source filed them. The rule behind the calls is not given here.

What was measured:
RXF 393 = experiment: Cytotoxicity against human RXF393 cells after 48 hrs by SRB assay; type: functional; details: RXF 393, 48 h
Outline: (§1)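 NCI-60 panel; cells grown in RPMI 1640 with 5% FBS and 2 mM L-glutamine, plated at 5000–40 000 cells/well by doubling time, preincubated 24 h (37 °C, 5% CO2). Drug added at five concentrations, 1-log steps from 10−4 to 10−8 M, for 48 h. Fixed with TCA, stained with 0.4% SRB, absorbance read at 515 nm. Percent growth computed against time-zero and untreated controls; GI50, TGI and LC50 derived.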

[1] = Potency index, ratio of sunitinib GI50 to test compound GI50 for human ovarian cancer cells; type: functional, Ovarian cancer cell
Leukemia cell = experiment: Potency index, ratio of sunitinib GI50 to test compound GI50 for human leukemia cells; type: functional
Outline: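 GI50 is the concentration giving 50% reduction in net protein increase relative to control. Potency index is the reference-drug GI50 divided by the test-compound GI50.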

SF-295 = experiment: Cytotoxicity against human SF295 cells after 48 hrs by SRB assay; type: functional; details: SF-295, 48 h; outline: as §1
NCI-H522 = experiment: Cytotoxicity against human NCI-H522 cells after 48 hrs by SRB assay; type: functional; details: NCI-H522, 48 h; outline: as §1
NCI-H460 = experiment: Cytotoxicity against human NCI-H460 cells after 48 hrs by SRB assay; type: functional; details: NCI-H460, 48 h; outline: as §1
MDA-MB-435 = experiment: Cytotoxicity against human MDA-MB-435 cells after 48 hrs by SRB assay; type: functional; details: MDA-MB-435, 48 h; outline: as §1
[2] = biological target: Receptor-type tyrosine-protein kinase FLT3 (Homo sapiens) (UniProt P36888); experiment: Inhibition of human Flt3 at 0.5 uM relative to control
SK-MEL-28 = experiment: Cytotoxicity against human SK-MEL-28 cells after 48 hrs by SRB assay; type: functional; details: SK-MEL-28, 48 h; outline: as §1
[3] = biological target: Fibroblast growth factor receptor 1 (Homo sapiens) (UniProt P11362); experiment: Inhibition of human FGFR1 at 0.5 uM relative to control
IGROV-1 = experiment: Cytotoxicity against human IGROV1 cells after 48 hrs by SRB assay; type: functional; details: IGROV-1, 48 h; outline: as §1
[4] = biological target: Vascular endothelial growth factor receptor 2 (Homo sapiens, UniProt P35968); experiment: Inhibition of VEGFR2 in human prostate cancer cells assessed as decrease in Akt activation at 10 uM relative to control
EKVX = experiment: Cytotoxicity against human EKVX cells after 48 hrs by SRB assay; type: functional; outline: as §1
NCI-H23 = experiment: Cytotoxicity against human NCI-H23 cells after 48 hrs by SRB assay; type: functional; details: NCI-H23, 48 h; outline: as §1
Hs-578T = experiment: Cytotoxicity against human Hs 578T cells after 48 hrs by SRB assay; type: functional; outline: as §1
OVCAR-5 = experiment: Cytotoxicity against human OVCAR5 cells after 48 hrs by SRB assay; type: functional; details: OVCAR-5, 48 h; outline: as §1
A549 = experiment: Cytotoxicity against human A549 cells after 48 hrs by SRB assay; type: functional; details: A549, 48 h; outline: as §1
[5] = biological target: Vascular endothelial growth factor receptor 3 (Homo sapiens) (UniProt P35916); experiment: Inhibition of human Flt4 at 0.5 uM relative to control
[6] = biological target: STE20-like serine/threonine-protein kinase (Homo sapiens) (UniProt Q9H2G2); experiment: Inhibition of human SLK at 0.5 uM relative to control
[7] = read-out: LC50 (the source's name)

Chain of Fibroblast growth factor receptor 1 (Homo sapiens) (P11362 22-822 limits assumed): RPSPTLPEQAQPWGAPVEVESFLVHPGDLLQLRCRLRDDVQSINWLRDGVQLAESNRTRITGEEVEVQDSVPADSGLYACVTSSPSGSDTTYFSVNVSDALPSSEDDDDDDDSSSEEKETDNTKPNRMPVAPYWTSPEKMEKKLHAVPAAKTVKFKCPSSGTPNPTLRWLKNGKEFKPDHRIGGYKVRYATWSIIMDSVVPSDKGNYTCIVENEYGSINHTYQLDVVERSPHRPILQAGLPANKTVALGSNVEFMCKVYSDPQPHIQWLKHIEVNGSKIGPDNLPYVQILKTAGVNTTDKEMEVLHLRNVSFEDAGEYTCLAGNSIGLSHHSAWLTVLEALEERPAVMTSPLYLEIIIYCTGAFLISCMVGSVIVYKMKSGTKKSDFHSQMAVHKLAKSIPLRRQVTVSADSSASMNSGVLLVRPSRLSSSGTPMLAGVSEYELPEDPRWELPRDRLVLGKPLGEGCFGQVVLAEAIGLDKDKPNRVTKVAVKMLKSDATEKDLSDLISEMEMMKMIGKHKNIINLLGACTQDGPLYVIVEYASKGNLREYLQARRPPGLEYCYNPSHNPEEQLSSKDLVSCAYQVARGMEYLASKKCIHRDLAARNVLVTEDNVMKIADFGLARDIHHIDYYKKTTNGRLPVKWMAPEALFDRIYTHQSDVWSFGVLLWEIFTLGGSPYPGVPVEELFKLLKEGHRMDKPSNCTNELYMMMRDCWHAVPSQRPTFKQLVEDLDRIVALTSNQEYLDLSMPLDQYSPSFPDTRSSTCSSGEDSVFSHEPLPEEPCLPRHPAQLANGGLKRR
Chain of Vascular endothelial growth factor receptor 2 (P35968 whole entry): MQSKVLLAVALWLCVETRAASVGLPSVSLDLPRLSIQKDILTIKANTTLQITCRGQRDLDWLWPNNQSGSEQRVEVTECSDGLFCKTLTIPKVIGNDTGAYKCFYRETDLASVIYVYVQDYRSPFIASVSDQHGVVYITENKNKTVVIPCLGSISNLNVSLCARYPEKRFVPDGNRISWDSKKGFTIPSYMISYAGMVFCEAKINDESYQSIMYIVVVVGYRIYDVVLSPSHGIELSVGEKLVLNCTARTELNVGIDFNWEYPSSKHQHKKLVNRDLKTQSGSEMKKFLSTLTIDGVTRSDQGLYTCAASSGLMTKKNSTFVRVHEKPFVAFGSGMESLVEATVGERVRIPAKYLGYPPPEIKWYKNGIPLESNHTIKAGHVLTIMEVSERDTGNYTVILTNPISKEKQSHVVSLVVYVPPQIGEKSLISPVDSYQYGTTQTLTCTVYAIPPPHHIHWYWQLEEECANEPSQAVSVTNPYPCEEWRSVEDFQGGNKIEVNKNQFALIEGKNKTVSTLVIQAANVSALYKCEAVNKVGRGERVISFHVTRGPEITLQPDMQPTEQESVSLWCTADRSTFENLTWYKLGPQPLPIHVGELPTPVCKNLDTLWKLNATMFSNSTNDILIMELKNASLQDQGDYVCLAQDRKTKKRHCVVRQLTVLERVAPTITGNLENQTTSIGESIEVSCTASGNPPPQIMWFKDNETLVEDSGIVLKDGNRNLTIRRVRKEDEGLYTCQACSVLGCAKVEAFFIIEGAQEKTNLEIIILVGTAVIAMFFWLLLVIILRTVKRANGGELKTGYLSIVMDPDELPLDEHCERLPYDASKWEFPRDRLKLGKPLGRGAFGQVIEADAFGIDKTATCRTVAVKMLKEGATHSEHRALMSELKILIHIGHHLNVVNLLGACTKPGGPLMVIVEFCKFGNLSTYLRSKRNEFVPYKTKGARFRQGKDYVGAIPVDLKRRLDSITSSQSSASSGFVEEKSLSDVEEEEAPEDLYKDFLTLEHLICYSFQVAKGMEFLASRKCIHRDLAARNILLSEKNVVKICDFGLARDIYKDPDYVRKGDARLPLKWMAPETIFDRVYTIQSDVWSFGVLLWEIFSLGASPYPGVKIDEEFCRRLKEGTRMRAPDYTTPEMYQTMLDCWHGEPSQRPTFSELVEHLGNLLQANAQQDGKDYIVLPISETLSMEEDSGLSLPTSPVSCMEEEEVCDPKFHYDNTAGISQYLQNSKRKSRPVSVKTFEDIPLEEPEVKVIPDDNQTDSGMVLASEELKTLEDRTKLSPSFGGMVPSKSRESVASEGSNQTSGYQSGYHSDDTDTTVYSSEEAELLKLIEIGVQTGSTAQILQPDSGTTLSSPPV
Chain of Vascular endothelial growth factor receptor 3 (Homo sapiens) (P35916 whole entry): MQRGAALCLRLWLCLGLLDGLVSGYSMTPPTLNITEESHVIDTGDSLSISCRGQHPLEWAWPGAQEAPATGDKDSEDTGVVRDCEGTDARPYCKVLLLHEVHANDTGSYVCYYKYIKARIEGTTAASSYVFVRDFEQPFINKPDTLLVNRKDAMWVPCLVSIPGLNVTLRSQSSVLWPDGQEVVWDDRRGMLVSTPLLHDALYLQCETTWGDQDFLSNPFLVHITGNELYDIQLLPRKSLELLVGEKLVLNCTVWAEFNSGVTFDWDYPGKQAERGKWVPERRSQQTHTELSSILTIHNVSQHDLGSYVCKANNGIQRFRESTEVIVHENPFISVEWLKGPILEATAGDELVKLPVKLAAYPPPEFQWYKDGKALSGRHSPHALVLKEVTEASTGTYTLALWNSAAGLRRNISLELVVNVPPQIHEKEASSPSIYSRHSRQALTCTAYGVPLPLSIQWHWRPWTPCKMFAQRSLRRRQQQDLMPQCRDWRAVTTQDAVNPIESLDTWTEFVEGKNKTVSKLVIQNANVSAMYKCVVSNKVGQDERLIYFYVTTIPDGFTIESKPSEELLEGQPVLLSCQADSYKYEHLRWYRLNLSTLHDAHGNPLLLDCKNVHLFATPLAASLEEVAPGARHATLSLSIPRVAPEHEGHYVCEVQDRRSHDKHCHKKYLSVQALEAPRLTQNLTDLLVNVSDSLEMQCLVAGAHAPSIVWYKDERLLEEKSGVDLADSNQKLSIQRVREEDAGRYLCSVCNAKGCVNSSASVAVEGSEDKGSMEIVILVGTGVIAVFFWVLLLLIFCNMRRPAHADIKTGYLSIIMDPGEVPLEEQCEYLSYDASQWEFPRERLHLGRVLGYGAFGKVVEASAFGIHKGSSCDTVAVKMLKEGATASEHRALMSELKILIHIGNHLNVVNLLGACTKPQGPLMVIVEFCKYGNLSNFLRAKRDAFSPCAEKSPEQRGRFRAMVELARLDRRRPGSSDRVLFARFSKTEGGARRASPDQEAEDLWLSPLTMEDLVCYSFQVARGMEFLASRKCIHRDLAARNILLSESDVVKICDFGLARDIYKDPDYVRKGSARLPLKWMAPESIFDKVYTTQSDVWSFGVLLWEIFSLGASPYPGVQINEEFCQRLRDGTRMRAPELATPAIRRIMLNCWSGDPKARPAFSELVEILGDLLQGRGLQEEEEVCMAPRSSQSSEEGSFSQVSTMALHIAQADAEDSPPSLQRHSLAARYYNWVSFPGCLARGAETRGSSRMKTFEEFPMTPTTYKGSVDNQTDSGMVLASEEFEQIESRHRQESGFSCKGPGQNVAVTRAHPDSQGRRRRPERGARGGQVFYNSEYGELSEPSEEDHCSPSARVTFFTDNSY
Chain of STE20-like serine/threonine-protein kinase (Homo sapiens) (Q9H2G2 whole entry, looked up): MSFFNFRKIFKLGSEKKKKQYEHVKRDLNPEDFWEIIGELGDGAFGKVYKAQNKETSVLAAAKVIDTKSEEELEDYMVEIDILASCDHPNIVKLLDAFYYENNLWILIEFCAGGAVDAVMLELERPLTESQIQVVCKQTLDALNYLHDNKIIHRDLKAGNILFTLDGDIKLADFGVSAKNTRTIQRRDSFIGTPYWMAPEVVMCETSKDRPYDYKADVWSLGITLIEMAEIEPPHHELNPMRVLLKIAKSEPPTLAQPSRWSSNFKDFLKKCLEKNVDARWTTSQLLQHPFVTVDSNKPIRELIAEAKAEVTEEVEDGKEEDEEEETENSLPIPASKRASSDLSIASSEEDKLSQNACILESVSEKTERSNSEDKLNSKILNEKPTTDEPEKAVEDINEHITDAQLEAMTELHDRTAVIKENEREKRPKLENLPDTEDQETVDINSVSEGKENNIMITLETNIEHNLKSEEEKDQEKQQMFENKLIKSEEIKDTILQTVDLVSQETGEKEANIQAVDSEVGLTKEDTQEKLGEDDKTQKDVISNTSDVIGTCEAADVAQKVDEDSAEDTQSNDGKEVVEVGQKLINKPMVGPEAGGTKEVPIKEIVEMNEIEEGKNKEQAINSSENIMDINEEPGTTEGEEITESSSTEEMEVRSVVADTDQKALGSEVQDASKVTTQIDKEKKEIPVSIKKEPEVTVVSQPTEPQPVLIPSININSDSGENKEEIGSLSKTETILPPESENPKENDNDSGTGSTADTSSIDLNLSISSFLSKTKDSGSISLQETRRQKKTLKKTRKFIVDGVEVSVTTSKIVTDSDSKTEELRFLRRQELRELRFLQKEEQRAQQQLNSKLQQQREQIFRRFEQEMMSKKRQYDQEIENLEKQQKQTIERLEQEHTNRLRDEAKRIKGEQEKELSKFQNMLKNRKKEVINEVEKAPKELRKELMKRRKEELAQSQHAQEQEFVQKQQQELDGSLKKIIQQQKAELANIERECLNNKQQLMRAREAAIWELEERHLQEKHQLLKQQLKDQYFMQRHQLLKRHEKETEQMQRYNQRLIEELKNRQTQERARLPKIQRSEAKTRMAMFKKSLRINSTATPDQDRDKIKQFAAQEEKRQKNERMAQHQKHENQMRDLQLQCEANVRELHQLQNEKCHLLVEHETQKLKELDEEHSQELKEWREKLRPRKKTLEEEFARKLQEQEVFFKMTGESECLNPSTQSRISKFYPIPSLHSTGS

In the case of `COc1cc2ncnc(Oc3ccc(NC(=O)Nc4ccc(CN5CCOCC5)c(C(F)(F)F)c4)c4ccccc34)c2cc1OC`, the GI50 (RXF 393) is reported as 1.05 µM, the TGI (RXF 393) is reported as 7.08 µM and the CC50 (RXF 393; [7]) is reported as 29.5 µM. The RatioGI50 [1] was 5 - 7.7, the RatioGI50 (Leukemia cell) was 5 - 7.7 and the GI50 (SF-295) was 1.23 µM. It also gave a TGI (SF-295) of 6.03 µM, a CC50 (SF-295; [7]) of 30.9 µM and a GI50 (NCI-H522) of 0.31 µM. For the same compound, the TGI (NCI-H522) was 3.8 µM, the CC50 (NCI-H522; [7]) was over 100 µM and the GI50 (NCI-H460) was 1.41 µM. The TGI (NCI-H460) was 4.27 µM, the CC50 (NCI-H460; [7]) was 25.7 µM and the GI50 (MDA-MB-435) was 0.37 µM. For the same compound, the TGI (MDA-MB-435) was 3.39 µM, the CC50 (MDA-MB-435; [7]) was 33.9 µM and the inhibition [2] was “Active”. It also gave a GI50 (SK-MEL-28) of 0.89 µM, a TGI (SK-MEL-28) of 4.79 µM and a CC50 (SK-MEL-28; [7]) of 42.7 µM. It also gave an inhibition [3] of over 96%, a GI50 (IGROV-1) of 0.52 µM and a TGI (IGROV-1) of 3.63 µM. It also gave a CC50 (IGROV-1; [7]) of over 100 µM, an inhibition [4] of under 20% and a GI50 (EKVX) of 0.45 µM. It also gave a TGI (EKVX) of 6.46 µM, a CC50 (EKVX; [7]) of 67.6 µM and a GI50 (NCI-H23) of 0.62 µM. For the same compound, the TGI (NCI-H23) was 3.98 µM, the CC50 (NCI-H23; [7]) was over 100 µM and the GI50 (Hs-578T) was 1.12 µM. For the same compound, the TGI (Hs-578T) was 9.33 µM, the CC50 (Hs-578T; [7]) was over 100 µM and the GI50 (OVCAR-5) was 1.07 µM. For the same compound, the TGI (OVCAR-5) was 10.5 µM, the CC50 (OVCAR-5; [7]) was over 100 µM and the GI50 (A549) was 0.55 µM. The TGI (A549) was 10.7 µM, the CC50 (A549; [7]) was 81.3 µM and the inhibition [5] was “Active”. For the same compound, the inhibition [6] was “Active”.
